The record followed here is ChEMBL document CHEMBL1154374, “Lipophilic 2,5-disubstituted pyrroles from the marine sponge Mycale sp. inhibit mitochondrial respiration and HIF-1 activation” (J Nat Prod, 2009).

Active and inactive are the calls of the source. The calls are words filed in the database; no cut-off is given here. A value given as a limit tells only on which side of the number the result lay.

Assay [1] has as its target T1, Hypoxia inducible factors; HIF-1-alpha, HIF-2-alpha (Homo sapiens, UniProt Q16665+Q99814). Description: Inhibition of hypoxia-induced HIF1 activation in human T47D cells at 30 uM by pTK-HRE3-luciferase reporter gene assay. The class given is cell-based. An outline of the steps: (§1)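 T47D HIF-1 luciferase reporter under hypoxia (1% O2). Compounds supplied as 4 mM isopropanol stocks, final solvent under 0.75%. % inhibition = (1 − treated/induced light output) × 100. Concentration-response, one experiment in triplicate, mean ± SD.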
On the technique in general: Reporter assays use an easily measured gene product as a stand-in for the process of interest.

The nature of assay [2]: (§2) Inhibition of electron transport protein complex 1 in human T47D cells assessed as decrease in oxygen consumption by mitochondrial respiration assay. The class given is cell-based. An outline of the steps:
(§3)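 Oxygen consumption of intact T47D cells measured by an adapted isolated-mitochondria respiration method. Compounds tested at 1, 3, 10 and 30 μM. Three independent experiments, mean ± SD. One-way ANOVA with Bonferroni post hoc, p < 0.05.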

Assay [3] deals with T1, Hypoxia inducible factors; HIF-1-alpha, HIF-2-alpha. As to the kind of experiment: Inhibition of hypoxia-induced HIF1 activation in human T47D cells by pTK-HRE3-luciferase reporter gene assay. The class given is cell-based. An outline of the steps: as §1
Assay [4] shares this target. Description: Inhibition of 1,10-phenanthroline-induced HIF1 activation in human T47D cells at 10 uM by pTK-HRE3-luciferase reporter gene assay. The class given is cell-based. An outline of the steps:
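T47D HIF-1 luciferase reporter; activation induced with 1,10-phenanthroline (10 μM). Compounds supplied as 4 mM isopropanol stocks, final solvent under 0.75%. % inhibition = (1 − treated/induced light output) × 100. Concentration-response, one experiment in triplicate, mean ± SD.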

In assay [5] the test system is T47D. Description: Inhibition of hypoxia-induced increase in VEGF production in human T47D cells at 10 uM after 16 hrs by ELISA. The class given is functional, cell-based. An outline of the steps:
(§4)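 T47D cells held at 1% O2 for 16 h with compound at 10 or 30 μM. Secreted VEGF in conditioned medium measured by ELISA and normalized to total cell-lysate protein (micro BCA). One experiment in triplicate, mean ± SD. Compared with one-way ANOVA and Bonferroni post hoc.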
A general note: An ELISA detects its analyte on a solid surface through an enzyme-linked reagent.

In assay [6] the test system is T47D. Description: Inhibition of hypoxia-induced increase in VEGF production in human T47D cells at 30 uM after 16 hrs by ELISA. The class given is functional. An outline of the steps: as §4
Assay [7] deals with T47D. As to the kind of experiment: Inhibition of electron transport protein complex 4 in human T47D cells assessed as decrease in oxygen consumption at 10 uM in presence of succinate by mitochondrial respiration assay. The class given is cell-based. An outline of the steps: (§5)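 Digitonin-permeabilized T47D cells, O2 consumption. Malate/pyruvate starts complex I respiration. Rotenone, then succinate (complex II substrate), then antimycin A, then TMPD/ascorbate (complex IV substrates) added sequentially. Rotenone and antimycin A from ethanol stocks, final 1 μM.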

Assay [8] deals with T47D. The description is as §2. The class given is cell-based. An outline of the steps:
as §3

Assay [9] has as its system T47D. As to the kind of experiment: Inhibition of electron transport protein complex 3 in human T47D cells assessed as decrease in oxygen consumption at 10 uM in presence of succinate by mitochondrial respiration assay. The class given is cell-based. An outline of the steps: as §5
Assay [10] relates to T47D. As to the kind of experiment: Inhibition of electron transport protein complex 1 in human T47D cells assessed as decrease in oxygen consumption at 10 uM by mitochondrial respiration assay. The class given is cell-based. An outline of the steps:
as §5

Assay [11] has as its system T47D. As to the kind of experiment: Inhibition of electron transport protein complex 2 in human T47D cells assessed as decrease in oxygen consumption at 10 uM in presence of succinate by mitochondrial respiration assay. The class given is cell-based. An outline of the steps:
as §5

As a reminder, the inhibition is the relative decrease from the control value, in per cent. The term IC50 denotes the concentration at which inhibition is half-maximal. With `N#CCCCCCCCCCCCCCCCCCCCCc1ccc(C=O)[nH]1`, the inhibition in assay [1] is less than 50%. For the same molecule, the IC50 in [2] was more than 30 µM.
Molecule `CCCCCCCCCCCCCCc1ccc(C=O)[nH]1` [MYCALAZAL 14] displayed an IC50 in assay [3] of 20 µM.
On the same count and under the same terms, the value for `CC(C)CCCCCCCCC/C=C\CCc1ccc(C=O)[nH]1` [MYCALAZAL 16] was 20 µM; that for `CC/C=C\C/C=C\C/C=C\CCCCCCCCCCCc1ccc(C=O)[nH]1` [MYCALAZAL 3] was 20 µM.
Consider `CC(C)CCCCCCCCCCCCCc1ccc(C=O)[nH]1`, for which the inhibition in assay [1] was less than 50%.
In assay [3], `N#CCCCCCC/C=C\CCCCCCCCCCCc1ccc(C=O)[nH]1` [MYCALENITRILE 8] returned an IC50 of 10 µM. In addition, in assay [4], the inhibition entry is “inactive”.
The molecule `N#CCCCCCCCCCCCCCC/C=C\CCCCCCc1ccc(C=O)[nH]1` came in with an inhibition in assay [1] of less than 50%.
Same read-out and setting: the value for `N#CCCCCCCCCCCCCCCCC/C=C\C/C=C\CCc1ccc(C=O)[nH]1` was less than 50%; that for `N#CCCCCCC/C=C\CCCCCCCCCCCCCc1ccc(C=O)[nH]1` was less than 50%.
On the same count and under the same terms, the value for `N#CCCCCCCCCCCCCCCCCCCc1ccc(C=O)[nH]1` was less than 50%; that for `N#CCCCCCCCCCCCCC/C=C\CCCCCCc1ccc(C=O)[nH]1` was less than 50%.
On to `N#CCCCC/C=C\C/C=C\CCCCCCCCCCCCc1ccc(C=O)[nH]1` [MYCALENITRILE 7], for which the inhibition entry (in the assay with T47D [5]; in the assay on T47D [6]; in [4]) was “inactive” each time. Moreover, the outcome with T47D [7], in the assay on T47D [9] and with T47D [11] was inactive. Also, the values for the IC50 in assay [3] and in assay [2] were 8.6 µM and less than 10 µM, respectively. In addition, in the assay on T47D [8], the Activity entry was “Dose-dependent effect”. For the same molecule, the result with T47D [10] was Active.
For `CC(C)CCCCC/C=C\CCCCCCc1ccc(C=O)[nH]1` [MYCALAZAL 17], in assay [3], the IC50 was determined as 20 µM.
`N#CCCCCCCCCCCCCCCCCCCCc1ccc(C=O)[nH]1` gave an inhibition in [1] of less than 50%.
As for `CCCCCCCCCCCCCCCCc1ccc(C=O)[nH]1`, the inhibition in assay [1] is less than 50%.
Take `CC/C=C\C/C=C\C/C=C\CCCCCCCCCc1ccc(C=O)[nH]1` [MYCALAZAL 20]: the IC50 in assay [3] is 20 µM.
Consider `N#CCCCC/C=C\C/C=C\CCCCCCCCCCCCCCc1ccc(C=O)[nH]1` [MYCALENITRILE 5], for which, in assay [3], the IC50 is 10 µM. For the same molecule, the inhibition entry in [4] is “inactive”.
Turning to `N#CCCCCCC/C=C\CCCCCCCCCCCCCCCc1ccc(C=O)[nH]1` [MYCALENITRILE 10], the inhibition in assay [1] was less than 50%. Also, the 50% inhibitory concentration (IC50) in assay [2] was more than 30 µM.
With `N#CCCCC/C=C\C/C=C\CCCCCCCCCCc1ccc(C=O)[nH]1` [Mycalenitrile-6], in the assay with T47D [6], the inhibition at 30 µM was 50%. Moreover, the outcome in the assay on T47D [7], with T47D [9] and in the assay on T47D [11] was inactive. In addition, the IC50 in assay [3] is 7.8 µM; in [2] it was less than 10 µM. Besides, the Activity entry in the assay with T47D [8] was “Dose-dependent effect”. Also, the outcome in the assay on T47D [10] was Active. The inhibition entry in assay [4] is “inactive”.
The molecule `N#CCCCCCCCCCCCCCCCCCc1ccc(C=O)[nH]1` [MYCALENITRILE 1] came in with an IC50 in [3] of 10 µM. Moreover, the inhibition result in [4] is “inactive”.
`CCCCCC/C=C\CCCCCCCCCc1ccc(C=O)[nH]1` came in with an inhibition in [1] of less than 50%.
On the same count and under the same terms, for `CC/C=C\C/C=C\C/C=C\CCCCCCCc1ccc(C=O)[nH]1` the value was less than 50%.
Regarding `N#CCCCCCCCCCCCCCCCc1ccc(C=O)[nH]1` [MYCALENITRILE 13], the IC50 in assay [3] is 10 µM. In addition, the inhibition result in assay [4] is “inactive”.
`CC(C)CCCCCCCCCCCCc1ccc(C=O)[nH]1` showed an IC50 in [3] of 20 µM.
As for `CCCCCCCCCCCCCCCc1ccc(C=O)[nH]1`, the inhibition in [1] was less than 50%.
`CCC/C=C\C/C=C\CCCCCCCCCc1ccc(C=O)[nH]1` [MYCALAZAL 18]: the IC50 in assay [3] was 20 µM.
